This is an account of results in ChEMBL document CHEMBL1123803, “Synthesis and biological activities of pseudopeptide analogues of the C-terminal heptapeptide of cholecystokinin. On the importance of the peptide bonds” (J Med Chem, 1987).

SMILES strings stand for the structures.

The experiment is filed under the species Rattus norvegicus. The experiment can be described thus: Activity on Amylase release from rat pancreatic acini was determined. The class given is functional. In short, it runs like this: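 Dispersed rat pancreatic acini (about 1 mg protein/mL) in Hepes pH 7.4 standard incubation solution with 1% BSA, 1 mM calcium, 5 mM theophylline, gassed 95% O2/5% CO2; incubated 30 min at 37 °C across a concentration range. Amylase measured with Phadebas reagent; release = with minus without secretagogue, as percent of maximal CCK-8 stimulation. Duplicates, means of at least three experiments.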

On to `CCCC[C@H](NC(=O)[C@H](Cc1ccc(OS(=O)(=O)O)cc1)NC(=O)[C@H](CC(=O)O)NC(=O)OC(C)(C)C)C(=O)NCC(=O)N[C@@H](Cc1c[nH]c2ccccc12)C(=O)N[C@@H](CCCC)C(=O)N[C@@H](CC(=O)O)C(=O)N[C@@H](Cc1ccccc1)C(N)=O`, for which the conc. for maximal amylase release came to 300 pM.
